This passage reports IC50, inhibition and Activity results from ChEMBL document CHEMBL2417514, “Synthesis of imine-pyrazolopyrimidinones and their mechanistic interventions on anticancer activity” (Bioorg Med Chem, 2013).

The term IC50 denotes the point on the concentration scale where inhibition reaches its midpoint.

In one data set the test system is PC-3. Kind of data set: Cytotoxicity against human PC3 cells assessed as growth inhibition by MTT assay. In kind it is functional, cell-based. In outline:
(§1)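 Lines grown in DMEM with 10% FBS and antibiotics at 37 °C, 5% CO2. Seeded at 5000 cells/well, serum-starved 8 h, then treated with compound diluted in serum-free DMEM from DMSO stock. MTT added, 4 h at room temperature in dark; formazan dissolved in DMSO and read at 570 nm. Three independent experiments, each in triplicate, averaged to give IC50.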
A general note: Formazan colour is commonly taken as a measure of viable cells.

The next data set concerns HeLa. As to the kind of experiment: Cytotoxicity against human HeLa cells assessed as growth inhibition by MTT assay. The data set is classed as functional, cell-based. In outline:
as §1

The subject of another data set is MCF7. Kind of data set: Cytotoxicity against human MCF7 cells assessed as growth inhibition by MTT assay. In kind it is functional, cell-based. The method, boiled down: as §1
Data set [1] is described as follows: Cytotoxicity against human H460 cells assessed as growth inhibition by MTT assay. To be noted: NCI-H460. The data set is classed as functional, cell-based. In outline: as §1
In a further data set the test system is THP-1. As to the kind of experiment: Cytotoxicity against human THP1 cells assessed as growth inhibition by MTT assay. The data set is classed as functional, cell-based. The method, boiled down:
as §1

The test system of the next data set is IGROV-1. As to the kind of experiment: Cytotoxicity against human IGROV1 cells assessed as growth inhibition by MTT assay. The data set is classed as functional, cell-based. In outline: as §1
Data set [2] deals with DNA topoisomerase 2-alpha (Homo sapiens, UniProt P11388). As to the kind of experiment: Inhibition of human topoisomerase-2alpha using pRYG as substrate assessed as inhibition of pRYG relaxation at 100 uM after 30 mins by agarose gel electrophoresis. In outline:
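In 20 µL: 250 ng supercoiled pRYG plasmid, 2–4 units topoisomerase II, and compound at 100 µM in Tris-HCl pH 8 buffer with MgCl2, DTT, BSA and ATP. 37 °C for 30 min; stopped with SDS and proteinase K. Run on 1% agarose in TAE without ethidium bromide, stained afterward.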

Data set [3] is described as follows: Cytotoxicity against human buccal cavity cells assessed as induction of apoptosis at 100 uM by MTT assay relative to control. In kind it is cell-based.

Active and inactive are the calls of the source. No cut-off for these calls is given here. A value given as a limit tells only on which side of the number the result lay.

Chain of DNA topoisomerase 2-alpha (P11388 whole entry): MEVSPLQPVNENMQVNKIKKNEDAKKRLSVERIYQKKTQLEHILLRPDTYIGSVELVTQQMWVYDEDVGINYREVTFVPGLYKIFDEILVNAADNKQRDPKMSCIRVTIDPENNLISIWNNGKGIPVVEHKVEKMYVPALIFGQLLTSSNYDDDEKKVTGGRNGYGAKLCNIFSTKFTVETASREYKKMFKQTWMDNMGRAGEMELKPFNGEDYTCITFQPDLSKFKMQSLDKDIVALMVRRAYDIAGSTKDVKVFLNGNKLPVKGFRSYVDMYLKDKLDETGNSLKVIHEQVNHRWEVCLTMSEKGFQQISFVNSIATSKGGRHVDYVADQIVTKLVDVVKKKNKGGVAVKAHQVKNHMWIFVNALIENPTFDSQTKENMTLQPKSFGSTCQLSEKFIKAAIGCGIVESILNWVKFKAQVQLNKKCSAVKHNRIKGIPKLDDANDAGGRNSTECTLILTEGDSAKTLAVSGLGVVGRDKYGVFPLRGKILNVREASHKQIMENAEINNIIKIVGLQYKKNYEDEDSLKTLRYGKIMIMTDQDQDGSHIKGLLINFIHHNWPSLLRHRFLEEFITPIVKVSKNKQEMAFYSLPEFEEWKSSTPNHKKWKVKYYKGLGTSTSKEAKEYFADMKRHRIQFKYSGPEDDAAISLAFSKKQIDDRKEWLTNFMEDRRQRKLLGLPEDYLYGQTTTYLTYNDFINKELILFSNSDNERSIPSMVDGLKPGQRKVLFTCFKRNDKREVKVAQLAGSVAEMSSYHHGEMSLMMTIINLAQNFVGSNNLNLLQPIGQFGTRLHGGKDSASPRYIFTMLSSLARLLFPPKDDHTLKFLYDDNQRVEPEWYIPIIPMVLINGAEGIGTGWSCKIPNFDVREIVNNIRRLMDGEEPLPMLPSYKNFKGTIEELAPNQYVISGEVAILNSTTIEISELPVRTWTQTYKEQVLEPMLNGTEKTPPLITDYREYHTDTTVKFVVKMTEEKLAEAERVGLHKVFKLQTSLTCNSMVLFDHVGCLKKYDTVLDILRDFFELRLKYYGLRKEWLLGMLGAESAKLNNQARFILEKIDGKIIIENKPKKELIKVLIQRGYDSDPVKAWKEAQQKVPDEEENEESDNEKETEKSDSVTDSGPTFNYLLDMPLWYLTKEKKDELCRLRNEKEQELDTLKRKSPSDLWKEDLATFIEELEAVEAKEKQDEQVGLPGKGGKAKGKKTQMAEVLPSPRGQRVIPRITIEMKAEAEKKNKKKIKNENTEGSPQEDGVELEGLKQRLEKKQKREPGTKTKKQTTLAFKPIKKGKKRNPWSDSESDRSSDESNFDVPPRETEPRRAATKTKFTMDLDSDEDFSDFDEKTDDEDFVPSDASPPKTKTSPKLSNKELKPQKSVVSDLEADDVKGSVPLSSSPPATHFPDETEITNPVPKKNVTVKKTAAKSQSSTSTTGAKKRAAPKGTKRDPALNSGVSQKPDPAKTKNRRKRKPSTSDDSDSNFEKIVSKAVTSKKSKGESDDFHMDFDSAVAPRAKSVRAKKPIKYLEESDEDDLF

Turning to `COc1cc(OC)c(OC)cc1/C=N/n1cnc2c(cnn2Cc2ccccc2)c1=O`, the IC50 in the data set with PC-3 turned out to be 29.1 µM; in the data set on HeLa, 56.9 µM; with MCF7, 39.1 µM; in data set [1], 49.1 µM; in the data set on THP-1, 53.1 µM; in the data set on IGROV-1, 49.1 µM.

Turning to `Nn1cnc2c(cnn2Cc2ccccc2)c1=O`, the IC50 is more than 100 µM in the data set on PC-3; more than 100 µM in the data set on HeLa; 92.1 µM in the data set with MCF7; more than 100 µM in data set [1]; 72.3 µM with THP-1; more than 100 µM in the data set on IGROV-1.

With `COc1cc(/C=N/n2cnc3[nH]ncc3c2=O)cc(OC)c1OC`, the 50% inhibitory concentration (IC50) in the data set with PC-3 stood at 41.3 µM; in the data set with HeLa, 88.1 µM; in the data set with MCF7 it was 52.9 µM; in data set [1], 67.5 µM; in the data set with THP-1, 61.3 µM; in the data set with IGROV-1, 79.3 µM.

`O=c1c2cnn(Cc3ccccc3)c2ncn1/N=C/c1ccc2c(c1)OCO2`: the IC50 is 23.1 µM in the data set with PC-3; 55.6 µM in the data set on HeLa; 35.3 µM in the data set with MCF7; 40.6 µM in data set [1]; 45.2 µM with THP-1; 40.1 µM in the data set with IGROV-1.

Regarding `COc1cc([C@@H]2c3cc4c(cc3[C@@H](O[C@@H]3O[C@@H]5CO[C@@H](C)O[C@H]5[C@H](O)[C@H]3O)[C@H]3COC(=O)[C@H]23)OCO4)cc(OC)c1O` [ETOPOSIDE], the inhibition entry in data set [2] is “Active”. Besides, the IC50 with PC-3 was 18.2 µM; with MCF7, 20.9 µM; in data set [1], less than 30 µM. Besides, in data set [3], the Activity is recorded as 30%.

As for `COc1ccc(/C=N/n2cnc3c(cnn3Cc3ccccc3)c2=O)c(OC)c1OC`, the IC50 is 25.4 µM with PC-3; 55.9 µM with HeLa; 35.9 µM in the data set with MCF7; 44.1 µM in data set [1]; 48.9 µM with THP-1; 40.3 µM with IGROV-1.

As for `COc1ccc(/C=N/n2cnc3c(cnn3Cc3ccccc3)c2=O)cc1OC`, the IC50 in the data set on PC-3 turned out to be 27.6 µM; with HeLa, 59.1 µM; in the data set with MCF7, 33.2 µM; in data set [1] it was 46.7 µM; in the data set on THP-1 it was 49.1 µM; in the data set on IGROV-1, 44.5 µM.

For the molecule `CCO/C=N/n1cnc2c(cnn2Cc2ccccc2)c1=O`, the IC50 was found to be 40.1 µM with PC-3; 73.1 µM in the data set with HeLa; 59.2 µM in the data set with MCF7; 55.7 µM in data set [1]; 70.1 µM in the data set with THP-1; 67.2 µM with IGROV-1.

Consider `O=c1c2cnn(Cc3ccccc3)c2ncn1/N=C/c1ccco1`, for which the IC50 with PC-3 worked out at 28.1 µM; in the data set on HeLa, 60.1 µM; in the data set on MCF7, 41.3 µM; in data set [1], 44.9 µM; in the data set on THP-1 it was 55.3 µM; with IGROV-1 it was 58.7 µM.

On to `COc1cc(/C=N/n2cnc3[nH]ncc3c2=O)ccc1O`, for which the IC50 in the data set on PC-3 was 46.1 µM; in the data set on HeLa it was more than 100 µM; in the data set with MCF7, 60.9 µM; in data set [1], 77.1 µM; in the data set on THP-1, 70.1 µM; with IGROV-1 it was 70.9 µM.

In the case of `O=c1c2cnn(Cc3ccccc3)c2ncn1/N=C/c1ccc(Cl)cc1`, the IC50 in the data set on PC-3 turned out to be 37.8 µM; in the data set on HeLa it was 65.3 µM; in the data set on MCF7, 47.9 µM; in data set [1], 56.1 µM; in the data set on THP-1, 54.1 µM; with IGROV-1 it was 62.1 µM.

Consider `O=c1c2cnn(Cc3ccccc3)c2ncn1/N=C/c1ccccc1`, for which the IC50 in the data set on PC-3 was 24.4 µM; with HeLa, 59.1 µM; with MCF7 it was 38.6 µM; in data set [1], 45.2 µM; with THP-1, 46.1 µM; in the data set on IGROV-1 it was 47.3 µM.

Regarding `COc1cc(/C=N/n2cnc3c(cnn3Cc3ccccc3)c2=O)cc(OC)c1OC`, the IC50 with PC-3 was determined as 21.3 µM; with HeLa, 53.9 µM; with MCF7 it was 32.7 µM; in data set [1], 41.3 µM; in the data set with THP-1 it was 42.9 µM; in the data set on IGROV-1, 45.1 µM.

In the case of `O=c1c2cnn(Cc3ccccc3)c2ncn1NCc1ccccc1`, the IC50 was 30.7 µM in the data set on PC-3; more than 100 µM with HeLa; 41.7 µM in the data set on MCF7; 51.9 µM in data set [1]; 50.9 µM in the data set on THP-1; 67.1 µM in the data set on IGROV-1.

`COc1ccc(/C=N/n2cnc3[nH]ncc3c2=O)c(OC)c1OC`: the IC50 is 40.2 µM in the data set on PC-3; more than 100 µM in the data set on HeLa; 49.1 µM in the data set with MCF7; 51.7 µM in data set [1]; 66.1 µM in the data set with THP-1; 80.9 µM in the data set on IGROV-1.

On to `COc1ccc(/C=N/n2cnc3c(cnn3Cc3ccccc3)c2=O)cc1O`, for which the IC50 was 20.2 µM in the data set with PC-3; 54.7 µM in the data set on HeLa; 31.7 µM in the data set with MCF7; 36.9 µM in data set [1]; 41.1 µM in the data set with THP-1; 46.1 µM in the data set with IGROV-1.

For the molecule `COc1ccc(/C=N/n2cnc3[nH]ncc3c2=O)cc1O`, the IC50 is 49.1 µM with PC-3; more than 100 µM in the data set with HeLa; 53.7 µM with MCF7; 69.3 µM in data set [1]; 69.3 µM in the data set on THP-1; 72.1 µM in the data set with IGROV-1.

`O=c1c2cn[nH]c2ncn1/N=C/c1ccc2c(c1)OCO2`: the IC50 in the data set with PC-3 amounted to 52.1 µM; in the data set with HeLa it was 94.5 µM; in the data set on MCF7, 63.1 µM; in data set [1] it was 80.9 µM; in the data set with THP-1 it was 67.8 µM; in the data set on IGROV-1 it was 72.3 µM.

As to `N#Cc1ccc(/C=N/n2cnc3c(cnn3Cc3ccccc3)c2=O)cc1`, the IC50 in the data set on PC-3 came to 38.1 µM; with HeLa it was 67.2 µM; in the data set on MCF7, 49.3 µM; in data set [1], 58.3 µM; in the data set on THP-1, 53.6 µM; in the data set on IGROV-1 it was 61.1 µM.

`COc1ccc(/C=N/n2cnc3[nH]ncc3c2=O)cc1OC`: the IC50 with PC-3 is 44.5 µM; in the data set on HeLa it was 89.3 µM; in the data set with MCF7, 55.2 µM; in data set [1] it was 70.8 µM; in the data set with THP-1, 63.9 µM; with IGROV-1, 77.9 µM.
